How the values were obtained:
[1] = biological target: T1, Cannabinoid receptor 2 (Homo sapiens, UniProt P34972); assay: Agonist activity at human CB2 receptor expressed in CHOK1 cells assessed as inhibition of forskolin-induced cAMP production treated 15 mins before forskolin challenge measured after 1 hr by HTRF assay relative to control; assay type: functional, cell-based; details: CHO-K1
In short: (§1)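 CHO-K1 cells (1000 per well) expressing human or rat CB1 or CB2 were preincubated with compound at room temperature for 15 min. Forskolin at EC70 was then added for a further 30 min at room temperature. cAMP was read by HTRF (d2-cAMP plus anti-cAMP-cryptate, final 1 h at room temperature). IC50 and % Emax were reported.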

[2] = biological target: T1, Cannabinoid receptor 2; assay: Agonist activity at human CB2 receptor expressed in CHOK1 cells assessed as inhibition of forskolin-induced cAMP production treated 15 mins before forskolin challenge measured after 1 hr by HTRF assay; assay type: functional, cell-based, CHO-K1
In short: (§2)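 CHO-K1 cells (1000 per well) expressing human or rat CB1 or CB2 were preincubated with compound for 15 min at room temperature. Forskolin was then added at its EC70 for 30 min at room temperature. cAMP was detected by HTRF (d2-cAMP plus anti-cAMP cryptate) after a final 1 h incubation at room temperature. Values are reported as IC50 with % Emax.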

[3] = biological target: T2, Cannabinoid receptor 1 (Homo sapiens, UniProt P21554); assay: Agonist activity at human CB1 receptor expressed in CHOK1 cells assessed as inhibition of forskolin-induced cAMP production treated 15 mins before forskolin challenge measured after 1 hr by HTRF assay; assay type: functional, cell-based, CHO-K1; in short: as §2
[4] = Fraction unbound in rat plasma; assay type: ADME, cell-free
[5] = Distribution coefficient, log P of the compound; assay type: physicochemical; details: octanol/water
[6] = biological target: T2, Cannabinoid receptor 1; assay: Agonist activity at human CB1 receptor expressed in CHOK1 cells assessed as inhibition of forskolin-induced cAMP production treated 15 mins before forskolin challenge measured after 1 hr by HTRF assay relative to control; assay type: functional, cell-based; details: CHO-K1; in short: as §1
[7] = test system: Rattus norvegicus; assay: Antiinflammatory activity in sc dosed rat assessed as inhibition of complete Freund's adjuvant-induced paw withdrawal threshold after 60 mins; assay type: functional, organism-based
In short: (§3)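 Rat complete Freund's adjuvant hyperalgesia model. Compound was given subcutaneously at 10, 30 or 100 mpk. Paw withdrawal threshold was read at the 60 min timepoint and expressed as % reversal.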

[8] = biological target: T3, Cannabinoid receptor 2 (Rattus norvegicus) (UniProt Q9QZN9); assay: Agonist activity at rat CB2 receptor expressed in CHOK1 cells assessed as inhibition of forskolin-induced cAMP production treated 15 mins before forskolin challenge measured after 1 hr by HTRF assay relative to control; assay type: functional, cell-based; details: CHO-K1; in short: as §1
T3 sequence (whole entry): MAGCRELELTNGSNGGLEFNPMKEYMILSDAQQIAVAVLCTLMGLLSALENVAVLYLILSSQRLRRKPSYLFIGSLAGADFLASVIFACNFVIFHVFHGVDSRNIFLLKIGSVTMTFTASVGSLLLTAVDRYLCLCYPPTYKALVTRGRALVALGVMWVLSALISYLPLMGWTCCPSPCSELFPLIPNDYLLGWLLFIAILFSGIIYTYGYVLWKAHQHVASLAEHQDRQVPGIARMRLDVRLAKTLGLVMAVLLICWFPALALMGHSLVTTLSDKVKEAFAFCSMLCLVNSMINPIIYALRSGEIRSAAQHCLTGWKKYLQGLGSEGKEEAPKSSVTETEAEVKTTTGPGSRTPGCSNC

[9] = biological target: Cannabinoid receptor 1 (Rattus norvegicus) (UniProt P20272); assay: Agonist activity at rat CB1 receptor expressed in CHOK1 cells assessed as inhibition of forskolin-induced cAMP production treated 15 mins before forskolin challenge measured after 1 hr by HTRF assay relative to control; assay type: functional, cell-based; details: CHO-K1; in short: as §1
[10] = species on record: Rattus norvegicus
[11] = Clearance in rat at 2 mg/kg, iv; assay type: ADME, organism-based; parameters: dose 2 mg/kg, route intravenous; details: in vivo
[12] = Half life in rat at 2 mg/kg, iv; assay type: ADME, organism-based; parameters: dose 2 mg/kg, route intravenous; details: in vivo
[13] = species on record: Homo sapiens; assay: Selectivity ratio of IC50 for human CB1 receptor to IC50 for human CB2 receptor
[14] = biological target: T4, Cannabinoid receptor 2 (Rattus norvegicus, UniProt Q9QZN9); assay: Agonist activity at rat CB2 receptor expressed in CHOK1 cells assessed as inhibition of forskolin-induced cAMP production treated 15 mins before forskolin challenge measured after 1 hr by HTRF assay; assay type: functional, cell-based, CHO-K1; in short: as §2
T4 sequence (Q9QZN9 whole entry): T3 sequence (whole entry)

[15] = biological target: Cannabinoid receptor 1 (Rattus norvegicus, UniProt P20272); assay: Agonist activity at rat CB1 receptor expressed in CHOK1 cells assessed as inhibition of forskolin-induced cAMP production treated 15 mins before forskolin challenge measured after 1 hr by HTRF assay; assay type: functional, cell-based, CHO-K1; in short: as §2
[16] = test system: Rattus norvegicus; assay: Antiinflammatory activity in rat assessed as inhibition of complete Freund's adjuvant-induced paw withdrawal threshold at 10 mg/kg, sc after 60 mins (reference value: 4.8%); assay type: functional; details: 1 h, route subcutaneous; in short: as §3
[17] = test system: Rattus norvegicus; assay: Antiinflammatory activity in rat assessed as inhibition of complete Freund's adjuvant-induced paw withdrawal threshold at 30 mg/kg, sc after 60 mins (reference value: 4.8%); assay type: functional; details: 1 h, route subcutaneous; in short: as §3
[18] = test system: Rattus norvegicus; assay: Antiinflammatory activity in rat assessed as inhibition of complete Freund's adjuvant-induced paw withdrawal threshold at 100 mg/kg, sc after 60 mins (reference value: 4.8%); assay type: functional; details: 1 h, route subcutaneous; in short: as §3
[19] = test system: Plasma; assay: Drug level in rat complete Freund's adjuvant-induced inflammation model plasma at 30 mg/kg, sc; assay type: ADME, organism-based; parameters: dose 30 mg/kg, route subcutaneous; details: in vivo, read-out: Drug uptake
In short: (§4)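 In the rat CFA hyperalgesia experiments, after 30 mpk subcutaneous dosing, compound levels (nM) were measured in plasma, brain homogenate and cerebrospinal fluid.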

[20] = test system: Brain; assay: Drug level in rat complete Freund's adjuvant-induced inflammation model brain at 30 mg/kg, sc; assay type: ADME, organism-based; parameters: dose 30 mg/kg, route subcutaneous; details: in vivo, read-out: Drug uptake; in short: as §4
[21] = test system: Cerebrospinal fluid; assay: Drug level in rat complete Freund's adjuvant-induced inflammation model cerebrospinal fluid at 30 mg/kg, sc; assay type: ADME, organism-based; parameters: dose 30 mg/kg, route subcutaneous; details: in vivo, read-out: Drug uptake; in short: as §4

T1 sequence (P34972 whole entry): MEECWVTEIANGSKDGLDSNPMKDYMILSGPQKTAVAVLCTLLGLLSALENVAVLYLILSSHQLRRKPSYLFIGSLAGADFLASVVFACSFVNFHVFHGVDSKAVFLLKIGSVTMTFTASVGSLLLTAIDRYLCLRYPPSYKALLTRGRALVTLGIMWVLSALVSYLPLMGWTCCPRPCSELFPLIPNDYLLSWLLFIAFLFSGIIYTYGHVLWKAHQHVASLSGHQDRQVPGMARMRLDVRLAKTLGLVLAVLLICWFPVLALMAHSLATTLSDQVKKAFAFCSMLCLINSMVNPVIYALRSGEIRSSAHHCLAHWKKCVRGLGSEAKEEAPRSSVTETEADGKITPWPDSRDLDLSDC
T2 sequence (P21554 whole entry): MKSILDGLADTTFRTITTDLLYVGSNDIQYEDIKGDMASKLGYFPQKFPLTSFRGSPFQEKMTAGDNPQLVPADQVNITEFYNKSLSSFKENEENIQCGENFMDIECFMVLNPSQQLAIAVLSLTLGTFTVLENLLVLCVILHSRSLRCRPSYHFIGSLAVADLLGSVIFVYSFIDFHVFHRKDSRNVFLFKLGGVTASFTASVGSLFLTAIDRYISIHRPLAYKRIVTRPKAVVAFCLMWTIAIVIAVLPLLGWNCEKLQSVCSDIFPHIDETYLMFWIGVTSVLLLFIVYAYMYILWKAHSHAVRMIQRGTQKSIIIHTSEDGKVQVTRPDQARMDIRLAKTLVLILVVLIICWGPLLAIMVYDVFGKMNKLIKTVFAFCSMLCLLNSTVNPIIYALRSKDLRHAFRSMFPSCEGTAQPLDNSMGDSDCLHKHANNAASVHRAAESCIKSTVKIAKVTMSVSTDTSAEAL
Chain of Cannabinoid receptor 1 (Rattus norvegicus, UniProt P20272) (P20272 whole entry): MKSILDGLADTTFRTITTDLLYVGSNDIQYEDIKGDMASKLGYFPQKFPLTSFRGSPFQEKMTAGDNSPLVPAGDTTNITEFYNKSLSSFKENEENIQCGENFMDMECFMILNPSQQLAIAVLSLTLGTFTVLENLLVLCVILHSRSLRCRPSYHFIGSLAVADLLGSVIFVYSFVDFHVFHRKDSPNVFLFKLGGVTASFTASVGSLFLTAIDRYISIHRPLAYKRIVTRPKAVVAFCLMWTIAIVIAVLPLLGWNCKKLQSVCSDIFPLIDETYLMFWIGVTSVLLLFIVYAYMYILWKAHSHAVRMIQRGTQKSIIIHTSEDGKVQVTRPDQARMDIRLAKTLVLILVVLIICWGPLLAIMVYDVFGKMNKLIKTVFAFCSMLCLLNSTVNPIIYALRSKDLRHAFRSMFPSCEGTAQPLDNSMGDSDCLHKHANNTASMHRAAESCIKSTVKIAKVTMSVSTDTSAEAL
Chain of Cannabinoid receptor 1 (Rattus norvegicus) (P20272 whole entry): as above

Structure (SMILES)	Emax [1] [%]	IC50 [2] [nM]	IC50 [3] [nM]	Emax [6] [%]	further results
CN1CCOCC1C(=O)N1CC[C@@](O)(c2ccccc2)[C@@H]2CCCC[C@@H]21 (mixture of isomers)	100	30	> 17000		fraction unbound [4]: 0.34; logP [5]: 2.28
Cc1ccc(C(=O)N2CC[C@@](O)(c3ccccc3)[C@@H]3CCCC[C@@H]32)cn1 [listing 1 of 2 here]	103			78	inhibition [7]: Dose-dependent effect; Emax [8]: 119%; Emax [9]: 94%; Papp [10]: 36 ×10⁻⁶ cm/s
O=C(c1cccc2[nH]ncc12)N1CC[C@@](O)(c2ccccc2)[C@@H]2CCCC[C@@H]21 (racemic)	102	4	> 17000	15	fraction unbound [4]: 0.048; clearance [11]: 70 mL/min/kg; half-life [12]: 25.8 min; Ratio IC50 [13]: > 4000
O=C(c1cccc2[nH]ccc12)N1CC[C@](O)(c2ccccc2)[C@H]2CCCC[C@H]21	100	0.62	> 17000	64	
O=C(c1cccc2[nH]ccc12)N1CC[C@](O)(c2ccccc2)[C@H]2CCCC[C@@H]21	94	22	> 17000	31	
CN1CCC(C(=O)N2CC[C@](O)(c3ccccc3)[C@H]3CCCC[C@H]32)C1 (some centres not stated)	102	5.9	> 17000	6	
O=C(c1cccc2[nH]cnc12)N1CC[C@@](O)(c2ccccc2)[C@@H]2CCCC[C@@H]21 (racemic)	101	35	> 17000	53	Ratio IC50 [13]: > 486
O=C(c1cc(-c2ccccc2F)[nH]n1)N1CC[C@](O)(c2ccccc2)[C@H]2CCCC[C@H]21	99	21	> 17000	46	
O=C(c1ccc2ccccc2n1)N1CC[C@](O)(c2ccccc2)[C@H]2CCCC[C@@H]21	98	41	2020	84	
O=C(c1ccc2[nH]ccc2c1)N1CC[C@@](O)(c2ccccc2)[C@@H]2CCCC[C@@H]21 (racemic)	104	1.4	1000	91	Ratio IC50 [13]: 716
Cc1ccc(C(=O)N2CC[C@@](O)(c3ccccc3)[C@@H]3CCCC[C@@H]32)cn1 [listing 2 of 2 here]		7.3	5020		IC50 [14]: 6.3 nM; IC50 [15]: 1890 nM; inhibition in vivo at 10 mg/kg [16]: 28.2%; inhibition in vivo at 30 mg/kg [17]: 53.6%; inhibition in vivo at 100 mg/kg [18]: 76.4%; concentration [19]: 4.2 µM; concentration [20]: 3.2 µM; concentration [21]: 0.223 µM
O=C(c1ccccc1)N1CC[C@](O)(c2ccccc2)[C@H]2CCCC[C@H]21	100	4.2	4540	76	
O=C(c1ccccc1)N1CC[C@](O)(c2ccccc2)[C@H]2CCCC[C@@H]21	99	45	> 17000	14	
